# Source: ChEMBL document CHEMBL1914299, “Synthesis and antitumor activity of β-carboline 3-(substituted-carbohydrazide) derivatives” (Bioorg Med Chem, 2011)
# pIC50: −log10 of the molar value. Activity calls are given as the source filed them. No cut-off for these calls is given here.
# Legend:
# Mus musculus [1] = assay: Antitumor activity against mouse Ehrlich Ascitic tumor xenografted in BALB/c mouse assessed as reduction of tumor volume in paw at 30 mg/kg, ip administered every 3 days for 15 days measured on day 9 by plethysmograph analysis; type: functional, organism-based; design: dose 30 mg/kg
# Procedure, shortened: (§1)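 Ehrlich tumor cells collected from ascitic fluid and counted by Trypan blue exclusion, viability above 90%. Cells diluted in 0.9% PBS to […]. Injected sub-plantar into right hind paw of Balb/C mice (20–35 g), 2.5 × 10⁶ viable cells. Compound given ip every 3 days over 15 days, vehicle 0.9% saline, 5-fluorouracil 10 mg/kg as positive control. Paw volume measured by plethysmometer every 3 days until sacrifice on day 15.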
# Mus musculus [2] = assay: Antitumor activity against mouse Ehrlich Ascitic tumor xenografted in BALB/c mouse assessed as reduction in paw edema at 30 mg/kg, ip administered every 3 days for 15 days measured on day 12 and day 15 by plethysmograph analysis; type: functional, organism-based; design: dose 30 mg/kg; procedure, shortened: as §1
# NCI-H460 = assay: Antitumor activity against human NCI-H460 cells by SRB colorimetric assay; type: functional, cell-based
# Procedure, shortened: (§2)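 NCI sulforhodamine B colorimetric growth assay in 96-well plates. Each compound tested at four concentrations in 10-fold dilutions. Doxorubicin as positive control. IC50 taken from concentration–response curves as the concentration giving 50% reduction in cell growth versus untreated control cells.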
# HT-29 = assay: Antitumor activity against human HT-29 cells by SRB colorimetric assay; type: functional, cell-based; procedure, shortened: as §2
# 786-0 = assay: Antitumor activity against human 786-0 cells by SRB colorimetric assay; type: functional, cell-based; procedure, shortened: as §2
# MCF7 = assay: Antitumor activity against human MCF7 cells by SRB colorimetric assay; type: functional, cell-based; procedure, shortened: as §2
# OVCAR = assay: Antitumor activity against human OVCAR cells by SRB colorimetric assay; type: functional, cell-based; procedure, shortened: as §2
# K562 = assay: Antitumor activity against human K562 cells by SRB colorimetric assay; type: functional, cell-based; procedure, shortened: as §2
# Mus musculus [3] = assay: Antitumor activity against mouse Ehrlich Ascitic tumor xenografted in BALB/c mouse assessed as reduction of tumor volume in paw at 10 mg/kg, ip administered every 3 days for 15 days measured on day 9 by plethysmograph analysis; type: functional, organism-based; design: dose 10 mg/kg
# Mus musculus [4] = assay: Antiinflammatory activity in mouse Ehrlich Ascitic tumor xenografted BALB/c mouse assessed as reduction in paw edema at 30 mg/kg, ip administered every 3 days for 15 days by plethysmograph analysis; type: functional, organism-based; design: dose 30 mg/kg; procedure, shortened: as §1
# UACC-62 = assay: Antitumor activity against human UACC62 cells by SRB colorimetric assay; type: functional, cell-based; procedure, shortened: as §2
# [5] = Antitumor activity against human PCO3 cells by SRB colorimetric assay; type: functional, cell-based; procedure, shortened: as §2
# Mus musculus [6] = assay: Acute toxicity in BALB/c mouse at 30 mg/kg, ip; type: organism-based; design: dose 30 mg/kg, route intraperitoneal; settings: in vivo
Compound,Activity (Mus musculus [1]),Activity (Mus musculus [2]),pIC50 (NCI-H460),pIC50 (HT-29),pIC50 (786-0),pIC50 (MCF7),pIC50 (OVCAR),pIC50 (K562),Activity (Mus musculus [3]),Activity (Mus musculus [4]),pIC50 (UACC-62),pIC50 [5],Activity (Mus musculus [6])
CN(C)c1ccc(/C=N/NC(=O)c2cc3c([nH]c4ccccc43)c(-c3cccc([N+](=O)[O-])c3)n2)cc1,Active,Active,5.68,5.01,7.40,6.20,6.72,6.62,Active,Active,5.87,5.38,Non-toxic
O=c1[nH]cc(F)c(=O)[nH]1,,,,,,,,,Active,,,,
COc1ccc(-c2nc(C(=O)NN=C3CCCCC3)cc3c2[nH]c2ccccc23)cc1,,,4.70,4.86,4.73,5.04,4.89,4.99,,,4.93,4.99,
CC(C)=NNC(=O)c1cc2c([nH]c3ccccc32)c(-c2ccccc2)n1,,,4.70,4.70,4.79,4.85,4.58,5.17,,,4.99,4.81,
CC(C)=NNC(=O)c1cc2c([nH]c3ccccc32)c(-c2ccc([N+](=O)[O-])cc2)n1,,,< 4.00,< 4.00,< 4.00,< 4.00,< 4.00,< 4.00,,,< 4.00,< 4.00,
O=C(N/N=C/c1ccccc1Cl)c1cc2c([nH]c3ccccc32)c(-c2cccc([N+](=O)[O-])c2)n1,,,4.54,4.81,4.77,4.85,< 4.00,4.17,,,4.45,4.78,
O=C(N/N=C/c1ccccc1)c1cc2c([nH]c3ccccc32)c(-c2ccccc2)n1,,,5.07,< 4.00,< 4.00,4.80,4.98,4.10,,,4.59,4.93,
COc1ccc(-c2nc(C(=O)NN=C(C)C)cc3c2[nH]c2ccccc23)cc1,,,< 4.00,< 4.00,< 4.00,< 4.00,< 4.00,< 4.00,,,4.39,< 4.00,
O=C(NN=C1CCCC1)c1cc2c([nH]c3ccccc32)c(-c2ccccc2Cl)n1,,,4.86,4.70,4.93,5.13,4.95,< 4.00,,,4.93,4.82,
COc1ccc(/C=N/NC(=O)c2cc3c([nH]c4ccccc43)c(-c3ccccc3)n2)cc1,,,4.23,4.41,< 4.00,4.96,5.00,4.84,,,4.18,4.23,
COc1ccc(-c2nc(C(=O)N/N=C/c3ccc([N+](=O)[O-])cc3)cc3c2[nH]c2ccccc23)cc1,,,< 4.00,< 4.00,< 4.00,< 4.00,< 4.00,< 4.00,,,< 4.00,< 4.00,
CC(C)=NNC(=O)c1cc2c([nH]c3ccccc32)c(-c2ccccc2Cl)n1,,,< 4.00,4.41,< 4.00,4.57,4.19,4.66,,,4.72,4.59,
COc1ccc(-c2nc(C(=O)N/N=C/c3ccccc3Cl)cc3c4ccccc4n(C)c23)cc1,,,< 4.00,< 4.00,< 4.00,4.85,< 4.00,< 4.00,,,< 4.00,< 4.00,
O=C(NN=C1CCCCC1)c1cc2c([nH]c3ccccc32)c(-c2ccc([N+](=O)[O-])cc2)n1,,,< 4.00,< 4.00,4.14,4.59,< 4.00,< 4.00,,,< 4.00,< 4.00,
CN(C)c1ccc(/C=N/NC(=O)c2cc3c([nH]c4ccccc43)c(-c3ccccc3)n2)cc1,,,< 4.00,< 4.00,< 4.00,4.12,4.12,< 4.00,,,4.06,4.06,
O=C(N/N=C/c1ccccc1Cl)c1cc2c([nH]c3ccccc32)c(-c2ccc(O)cc2)n1,,,5.66,5.77,5.49,5.15,5.74,5.78,,,5.81,5.69,
Cn1c2ccccc2c2cc(C(=O)N/N=C/c3ccccc3Cl)nc(-c3ccccc3)c21,,,< 4.00,< 4.00,< 4.00,< 4.00,< 4.00,< 4.00,,,< 4.00,< 4.00,
